Experimental data published in ChEMBL document CHEMBL3112482, “Nonclassical antifolates, part 5. Benzodiazepine analogs as a new class of DHFR inhibitors: synthesis, antitumor testing and molecular modeling study” (Eur J Med Chem, 2014).

Key:
Dihydrofolate reductase = molecular target: T1, Dihydrofolate reductase (Bos taurus, UniProt P00376); assay: Inhibition of bovine liver DHFR measured for every 1 min of 10 mins
T1 sequence (P00376 whole entry): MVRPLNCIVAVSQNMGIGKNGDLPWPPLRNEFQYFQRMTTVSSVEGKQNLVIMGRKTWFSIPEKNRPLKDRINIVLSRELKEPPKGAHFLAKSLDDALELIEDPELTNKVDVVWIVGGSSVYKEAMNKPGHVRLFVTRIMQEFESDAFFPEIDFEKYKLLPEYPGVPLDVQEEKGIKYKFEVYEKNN

ACHN = assay: Growth inhibition of human ACHN cells at 10 uM after 48 hrs; format: functional; details: read-out: GI
In short: (§1)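 Single-dose primary screen in the NCI 60 human tumour cell line panel, run at the NCI facility. The panel covers nine subpanels: leukaemia, non-small cell lung, colon, CNS, melanoma, ovarian, renal, prostate and breast. Read-out was percent growth of treated cells, shown as a mean graph and reported as percent growth inhibition.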

PC-3 = assay: Growth inhibition of human PC3 cells at 10 uM after 48 hrs; format: functional; details: PC-3, 48 h, read-out: GI; in short: as §1
SNB-19 = assay: Growth inhibition of human SNB19 cells at 10 uM after 48 hrs; format: functional; details: SNB-19, 48 h, read-out: GI
In short: (§2)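 NCI 60-cell-line disease-oriented human tumor panel, single-dose primary screen at 10 µM. Data given as mean-graph percent growth of treated cells, reported as percent growth inhibition (GI %).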

[1] = Growth inhibition of human SF539 cells at 10 uM after 48 hrs; format: functional; details: SF-539, 48 h, read-out: GI; in short: as §2
[2] = Cytotoxicity against human colon cancer cells at 10 uM after 48 hrs; format: functional; details: Cancer cell lines; in short: as §1
[3] = Cytotoxicity against human prostate cancer cells at 10 uM after 48 hrs; format: functional; details: Cancer cell lines
[4] = Growth inhibition of human HOP92 cells at 10 uM after 48 hrs; format: functional; details: HOP-92, 48 h, read-out: GI; in short: as §1
SF-268 = assay: Growth inhibition of human SF268 cells at 10 uM after 48 hrs; format: functional; details: SF-268, 48 h, read-out: GI; in short: as §2
T47D = assay: Growth inhibition of human T47D cells at 10 uM after 48 hrs; format: functional; details: read-out: GI; in short: as §2
[5] = Growth inhibition of human Hs 578T cells at 10 uM after 48 hrs; format: functional; details: read-out: GI; in short: as §1
NCI-H23 = assay: Growth inhibition of human NCI-H23 cells at 10 uM after 48 hrs; format: functional; details: NCI-H23, 48 h, read-out: GI; in short: as §1
DU-145 = assay: Growth inhibition of human DU145 cells at 10 uM after 48 hrs; format: functional; details: DU-145, 48 h, read-out: GI; in short: as §1
SK-MEL-28 = assay: Growth inhibition of human SK-MEL-28 cells at 10 uM after 48 hrs; format: functional; details: SK-MEL-28, 48 h, read-out: GI; in short: as §2
NCI-H322M = assay: Growth inhibition of human NCI-H322M cells at 10 uM after 48 hrs; format: functional; details: read-out: GI; in short: as §1
MDA-MB-231 = assay: Growth inhibition of human MDA-MB-231 cells at 10 uM after 48 hrs; format: functional; details: MDA-MB-231, 48 h, read-out: GI; in short: as §1
NCI-H460 = assay: Growth inhibition of human NCI-H460 cells at 10 uM after 48 hrs; format: functional; details: NCI-H460, 48 h, read-out: GI; in short: as §1
SK-OV-3 = assay: Growth inhibition of human SKOV3 cells at 10 uM after 48 hrs; format: functional; details: SK-OV-3, 48 h, read-out: GI; in short: as §2
A498 = assay: Growth inhibition of human A498 cells at 10 uM after 48 hrs; format: functional; details: A498, 48 h, read-out: GI; in short: as §1
CAKI-1 = assay: Growth inhibition of human CAKI-1 cells at 10 uM after 48 hrs; format: functional; details: CAKI-1, 48 h, read-out: GI; in short: as §1
K562 = assay: Growth inhibition of human K562 cells at 10 uM after 48 hrs; format: functional; details: K562, 48 h, read-out: GI; in short: as §1
[6] = Cytotoxicity against human renal cancer cells at 10 uM after 48 hrs; format: functional; details: Cancer cell lines
786-0 = assay: Growth inhibition of human 786-0 cells at 10 uM after 48 hrs; format: functional; details: 786-0, 48 h, read-out: GI; in short: as §1
[7] = Growth inhibition of human EKVX cells at 10 uM after 48 hrs; format: functional; details: read-out: GI; in short: as §1
[8] = Growth inhibition of human OVCAR4 cells at 10 uM after 48 hrs; format: functional; details: OVCAR-4, 48 h, read-out: GI; in short: as §1
UACC-62 = assay: Growth inhibition of human UACC62 cells at 10 uM after 48 hrs; format: functional; details: UACC-62, 48 h, read-out: GI; in short: as §2
SK-MEL-5 = assay: Growth inhibition of human SK-MEL-5 cells at 10 uM after 48 hrs; format: functional; details: SK-MEL-5, 48 h, read-out: GI; in short: as §2
SN12C = assay: Growth inhibition of human SN12C cells at 10 uM after 48 hrs; format: functional; details: read-out: GI; in short: as §2
SF-295 = assay: Growth inhibition of human SF295 cells at 10 uM after 48 hrs; format: functional; details: SF-295, 48 h, read-out: GI; in short: as §2
A549 = assay: Growth inhibition of human A549 cells at 10 uM after 48 hrs; format: functional; details: A549, 48 h, read-out: GI; in short: as §1
MDA-MB-435 = assay: Growth inhibition of human MDA-MB-435 cells at 10 uM after 48 hrs; format: functional; details: MDA-MB-435, 48 h, read-out: GI; in short: as §1
[9] = Cytotoxicity against human melanoma cells at 10 uM after 48 hrs; format: functional; details: Melanoma cell; in short: as §1
[10] = Cytotoxicity against human non-small cell lung cancer cells at 10 uM after 48 hrs; format: functional; details: Cancer cell lines; in short: as §1
IGROV-1 = assay: Growth inhibition of human IGROV1 cells at 10 uM after 48 hrs; format: functional; details: IGROV-1, 48 h, read-out: GI; in short: as §1
OVCAR-8 = assay: Growth inhibition of human OVCAR8 cells at 10 uM after 48 hrs; format: functional; details: OVCAR-8, 48 h, read-out: GI; in short: as §1
[11] = Growth inhibition of human UACC257 cells at 10 uM after 48 hrs; format: functional; details: UACC-257, 48 h, read-out: GI; in short: as §2
[12] = Growth inhibition of human OVCAR5 cells at 10 uM after 48 hrs; format: functional; details: OVCAR-5, 48 h, read-out: GI; in short: as §1
[13] = Cytotoxicity against human CNS cancer cells at 10 uM after 48 hrs; format: functional; details: Cancer cell lines
[14] = Cytotoxicity against human leukemia cells at 10 uM after 48 hrs; format: functional; details: Leukemia cell
HOP-62 = assay: Growth inhibition of human HOP62 cells at 10 uM after 48 hrs; format: functional; details: HOP-62, 48 h, read-out: GI; in short: as §1
TK-10 = assay: Growth inhibition of human TK10 cells at 10 uM after 48 hrs; format: functional; details: TK-10, 48 h, read-out: GI; in short: as §2
SR = assay: Growth inhibition of human SR cells at 10 uM after 48 hrs; format: functional; details: read-out: GI; in short: as §2
[15] = Growth inhibition of human UO31 cells at 10 uM after 48 hrs; format: functional; details: UO-31, 48 h, read-out: GI; in short: as §2
[16] = Growth inhibition of human NCI-ADR-RES cells at 10 uM after 48 hrs; format: functional; details: read-out: GI; in short: as §1
U-251 = assay: Growth inhibition of human U251 cells at 10 uM after 48 hrs; format: functional; details: U-251, 48 h, read-out: GI; in short: as §2
SK-MEL-2 = assay: Growth inhibition of human SK-MEL-2 cells at 10 uM after 48 hrs; format: functional; details: SK-MEL-2, 48 h, read-out: GI; in short: as §2
[17] = Cytotoxicity against human breast cancer cells at 10 uM after 48 hrs; format: functional; details: Cancer cell lines; in short: as §1
SNB-75 = assay: Growth inhibition of human SNB75 cells at 10 uM after 48 hrs; format: functional; details: SNB-75, 48 h, read-out: GI; in short: as §2
KM12 = assay: Growth inhibition of human KM12 cells at 10 uM after 48 hrs; format: functional; details: KM12, 48 h, read-out: GI; in short: as §1
OVCAR-3 = assay: Growth inhibition of human OVCAR3 cells at 10 uM after 48 hrs; format: functional; details: OVCAR-3, 48 h, read-out: GI; in short: as §1
MCF7 = assay: Growth inhibition of human MCF7 cells at 10 uM after 48 hrs; format: functional; details: MCF7, 48 h, read-out: GI; in short: as §1
[18] = read-out: LC50 (the source's name)

Compound `Cc1cc2c(cc1C)NC(c1ccc(Cl)cc1)=C1CCC/C(=C\c3ccc(Cl)cc3)C1=N2` has an IC50 (Dihydrofolate reductase) of 70 µM.

`COc1ccc(/C=C2\CCCc3c2nc(C)nc3-c2ccc(OC)c(OC)c2)cc1OC` gave an inhibition of growth at 10 µM (ACHN) of 90.2%, an inhibition of growth at 10 µM (PC-3) of 68% and an inhibition of growth at 10 µM (SNB-19) of 39.6%. The inhibition of growth at 10 µM [1] was 82.9%, the GI50 [2] was 28.9 µM and the TGI [2] was 88.9 µM. It also gave a CC50 [2, 18] of over 100 µM, a GI50 [3] of 26.9 µM and an LC50 [3] of over 100 µM. It also gave a TGI [3] of over 100 µM, an inhibition of growth at 10 µM [4] of 69.9% and an inhibition of growth at 10 µM (SF-268) of 80%. It also gave an inhibition of growth at 10 µM (T47D) of 88.8%, an inhibition of growth at 10 µM [5] of 41% and an inhibition of growth at 10 µM (NCI-H23) of 70.9%. The inhibition of growth at 10 µM (DU-145) was 92.7%, the inhibition of growth at 10 µM (SK-MEL-28) was 77% and the inhibition of growth at 10 µM (NCI-H322M) was 52.6%. It also gave an inhibition of growth at 10 µM (MDA-MB-231) of 92.9%, an inhibition of growth at 10 µM (NCI-H460) of 99.4% and an inhibition of growth at 10 µM (SK-OV-3) of 93%. It also gave an inhibition of growth at 10 µM (A498) of 94.1%, an inhibition of growth at 10 µM (CAKI-1) of 94.9% and an inhibition of growth at 10 µM (K562) of 94.1%. The CC50 [6] was 96.9 µM, the GI50 [6] was 23.7 µM and the TGI [6] was 98.7 µM. The inhibition of growth at 10 µM (786-0) was 90.8%, the inhibition of growth at 10 µM [7] was under 30% and the IC50 (Dihydrofolate reductase) was 0.1 µM. For the same compound, the inhibition of growth at 10 µM [8] was 79.1%, the inhibition of growth at 10 µM (UACC-62) was 89.1% and the inhibition of growth at 10 µM (SK-MEL-5) was 93.8%. The inhibition of growth at 10 µM (SN12C) was 94.1%, the inhibition of growth at 10 µM (SF-295) was 97% and the inhibition of growth at 10 µM (A549) was 82.1%. For the same compound, the inhibition of growth at 10 µM (MDA-MB-435) was 98.5%, the GI50 [9] was 26.9 µM and the TGI [9] was over 100 µM. The CC50 [9, 18] was over 100 µM, the GI50 [10] was 37.8 µM and the TGI [10] was 90.2 µM. It also gave a CC50 [10, 18] of over 100 µM, an inhibition of growth at 10 µM (IGROV-1) of 75.6% and an inhibition of growth at 10 µM (OVCAR-8) of 96.9%. It also gave an inhibition of growth at 10 µM [11] of 79.8%, an inhibition of growth at 10 µM [12] of 95.3% and a GI50 [13] of 34.2 µM. It also gave a TGI [13] of over 100 µM, a CC50 [13, 18] of over 100 µM and a GI50 [14] of 6.8 µM. For the same compound, the LC50 [14] was over 100 µM, the TGI [14] was 92.7 µM and the inhibition of growth at 10 µM (HOP-62) was 67.9%. The inhibition of growth at 10 µM (TK-10) was 87.8%, the inhibition of growth at 10 µM (SR) was under 30% and the inhibition of growth at 10 µM [15] was 65.7%. For the same compound, the inhibition of growth at 10 µM [16] was 88.8%, the inhibition of growth at 10 µM (U-251) was 81.8% and the inhibition of growth at 10 µM (SK-MEL-2) was 94.1%. It also gave a GI50 [17] of 15.7 µM, an LC50 (concentration killing 50% of cells) [17] of 99.2 µM and a TGI [17] of 80.6 µM. It also gave an inhibition of growth at 10 µM (SNB-75) of 64.8%, an inhibition of growth at 10 µM (KM12) of 93.8% and an inhibition of growth at 10 µM (OVCAR-3) of 97.1%. It also gave an inhibition of growth at 10 µM (MCF7) of 73.7%.

Compound `COc1ccc(/C=C2\CCCC3=C(c4ccc(OC)c(OC)c4)Nc4ccccc4N=C32)cc1OC` has an IC50 (Dihydrofolate reductase) of 0.06 µM.
